Assay results from ChEMBL document CHEMBL3627646, “Synthesis and biological activity of amino acid derivatives of avarone and its model compound” (Bioorg Med Chem, 2015).
pIC50: −log10 of the molar value. Converted amounts (≈) assume the structure as drawn.

Experiments:
[1] = system: Micrococcus flavus; assay: Antibacterial activity against Micrococcus flavus ATCC 10240 after 24 hrs by microbroth double dilution method; assay type: functional; settings: ATCC 10240, 24 h
Summary of the method: (§1)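 Microbroth double dilution in Mueller Hinton broth; compound stock 10 mg/mL in DMSO serially halved across rows. Wells inoculated with 10 μL culture at 10^6 cells/mL, incubated 37 °C for 24 h. Amikacin row as positive control, DMSO row as negative control. MIC taken as lowest concentration inhibiting bacterial growth.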

[2] = system: Bacillus subtilis; assay: Antibacterial activity against Bacillus subtilis ATCC 6633 after 24 hrs by microbroth double dilution method; assay type: functional; settings: ATCC 6633, 24 h; summary of the method: as §1
[3] = system: Salmonella enterica; assay: Antibacterial activity against Salmonella enterica ATCC 13076 after 24 hrs by microbroth double dilution method; assay type: functional; settings: ATCC 13076, 24 h; summary of the method: as §1
[4] = system: Saccharomyces cerevisiae; assay: Antifungal activity against Saccharomyces cerevisiae ATCC 9763 after 24 hrs by microbroth double dilution method; assay type: functional
[5] = system: A549; assay: Cytotoxicity against human A549 cells assessed as cell survival after 72 hrs by MTT assay; assay type: functional, cell-based; settings: A549, 72 h
Summary of the method: (§2)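 Cells seeded (HeLa 2000, MDA-MB-453 3000, others 5000 per well), treated 24 h later (K562 after 2 h). Five double-diluted final concentrations, 200–12.5 μM, from 10 mM DMSO stocks, in RPMI-1640 with 10% FBS, pH 7.2, 72 h. MTT 4 h at 37 °C, SDS added, A570 read next day. Survival relative to medium control; IC50 from survival curves; triplicate; cisplatin positive control.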

[6] = system: K562; assay: Cytotoxicity against human K562 cells assessed as cell survival after 72 hrs by MTT assay; assay type: functional, cell-based; settings: K562, 72 h; summary of the method: as §2
[7] = system: Micrococcus luteus; assay: Antibacterial activity against Micrococcus luteus ATCC 4698 after 24 hrs by microbroth double dilution method; assay type: functional; settings: ATCC 4698, 24 h; summary of the method: as §1
[8] = system: Staphylococcus aureus; assay: Antibacterial activity against Staphylococcus aureus ATCC 6538 after 24 hrs by microbroth double dilution method; assay type: functional; settings: ATCC 6538, 24 h; summary of the method: as §1
[9] = system: Candida albicans; assay: Antifungal activity against Candida albicans ATCC 10231 after 24 hrs by microbroth double dilution method; assay type: functional
[10] = system: Artemia salina; assay: Cytotoxicity in Brine shrimp assessed as nauplii mortality after 24 hrs; assay type: organism-based; settings: in vivo
Summary of the method: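 Artemia salina eggs hatched in aerated tap water with dried yeast at 18–20 °C under illumination for 48 h, and freshly hatched nauplii were used. Compounds in DMSO (0.01–1 mg) were added to 950 µL artificial seawater containing 10–20 nauplii, with 5% final DMSO. After 24 h under illumination at room temperature, dead and surviving nauplii were counted and statistically analysed.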

[11] = system: Proteus hauseri; assay: Antibacterial activity against Proteus hauseri ATCC 13315 after 24 hrs by microbroth double dilution method; assay type: functional; settings: ATCC 13315, 24 h; summary of the method: as §1
[12] = system: Clostridium sporogenes; assay: Antibacterial activity against Clostridium sporogenes ATCC 19404 after 24 hrs by microbroth double dilution method; assay type: functional; settings: ATCC 19404, 24 h; summary of the method: as §1
[13] = system: HeLa; assay: Cytotoxicity against human HeLa cells assessed as cell survival after 72 hrs by MTT assay; assay type: functional, cell-based; summary of the method: as §2
[14] = system: MRC5; assay: Cytotoxicity against human MRC5 cells assessed as cell survival after 72 hrs by MTT assay; assay type: cell-based; settings: MRC5, 72 h; summary of the method: as §2
[15] = system: Pseudomonas aeruginosa; assay: Antibacterial activity against Pseudomonas aeruginosa ATCC 9027 after 24 hrs by microbroth double dilution method; assay type: functional; settings: ATCC 9027, 24 h; summary of the method: as §1
[16] = system: Aspergillus brasiliensis; assay: Antifungal activity against Aspergillus brasiliensis ATCC 16404 after 24 hrs by microbroth double dilution method; assay type: functional
[17] = system: Kocuria rhizophila; assay: Antibacterial activity against Kocuria rhizophila ATCC 9341 after 24 hrs by microbroth double dilution method; assay type: functional; settings: ATCC 9341, 24 h; summary of the method: as §1
[18] = system: MDA-MB-453; assay: Cytotoxicity against human MDA-MB-453 cells assessed as cell survival after 72 hrs by MTT assay; assay type: functional, cell-based; settings: MDA-MB-453, 72 h; summary of the method: as §2
[19] = Cytotoxicity against human Fem-X cells assessed as cell survival after 72 hrs by MTT assay; assay type: functional, cell-based; summary of the method: as §2
[20] = system: Escherichia coli; assay: Antibacterial activity against Escherichia coli ATCC 25922 after 24 hrs by microbroth double dilution method; assay type: functional; settings: ATCC 25922, 24 h; summary of the method: as §1

Compound	MIC [1]	MIC [2]	MIC [3]	MIC ([4]; ATCC 9763, 24 h)	pIC50 [5]	pIC50 [6]	MIC [7]	MIC [8]	MIC ([9]; ATCC 10231, 24 h)	LC50 [10]	MIC [11]	MIC [12]	pIC50 [13]	pIC50 [14]	MIC [15]	MIC ([16]; ATCC 16404, 24 h)	MIC [17]	pIC50 [18]	pIC50 [19]	MIC [20]	other results
CC(C)(C)C1=CC(=O)C=CC1=O	475 µM (≈ 78 µg/mL)	238 µM (≈ 39 µg/mL)	475 µM (≈ 78 µg/mL)	238 µM (≈ 39 µg/mL)	4.33	4.81	238 µM (≈ 39 µg/mL)	238 µM (≈ 39 µg/mL)	122 µM (≈ 20 µg/mL)	27.4 ppm	475 µM (≈ 78 µg/mL)	475 µM (≈ 78 µg/mL)	4.36	< 3.70	475 µM (≈ 78 µg/mL)	122 µM (≈ 20 µg/mL)	475 µM (≈ 78 µg/mL)	4.25	4.38	238 µM (≈ 39 µg/mL)	–
CC(C)[C@@H](NC1=CC(=O)C=C(C(C)(C)C)C1=O)C(=O)O	2240 µM (≈ 626 µg/mL)	2240 µM (≈ 626 µg/mL)	4480 µM (≈ 1250 µg/mL)	563 µM (≈ 157 µg/mL)	3.81	4.24	1120 µM (≈ 313 µg/mL)	1120 µM (≈ 313 µg/mL)	563 µM (≈ 157 µg/mL)	574.9 ppm	4480 µM (≈ 1250 µg/mL)	2240 µM (≈ 626 µg/mL)	4.02	< 3.70	2240 µM (≈ 626 µg/mL)	2240 µM (≈ 626 µg/mL)	4480 µM (≈ 1250 µg/mL)	3.88	4.61	1120 µM (≈ 313 µg/mL)	–
NCC[C@H](O)C(=O)N[C@@H]1C[C@H](N)[C@@H](O[C@H]2O[C@H](CN)[C@@H](O)[C@H](O)[C@H]2O)[C@H](O)[C@H]1O[C@H]1O[C@H](CO)[C@@H](O)[C@H](N)[C@H]1O [AMIKACIN]	3.42 µM (≈ 2 µg/mL)	71.7 µM (≈ 42 µg/mL)	13.7 µM (≈ 8 µg/mL)	–	–	–	13.7 µM (≈ 7.99 µg/mL)	18.8 µM (≈ 11 µg/mL)	–	–	11.9 µM (≈ 7 µg/mL)	25.6 µM (≈ 15 µg/mL)	–	–	85.4 µM (≈ 50 µg/mL)	–	3.42 µM (≈ 2 µg/mL)	–	–	8.54 µM (≈ 5 µg/mL)	–
CC1=CCC[C@H]2[C@](C)(CC3=CC(=O)C=C(NCC(=O)O)C3=O)[C@@H](C)CC[C@]12C	407 µM (≈ 157 µg/mL)	407 µM (≈ 157 µg/mL)	407 µM (≈ 157 µg/mL)	100 µM (≈ 38.7 µg/mL)	4.33	4.81	101 µM (≈ 39 µg/mL)	101 µM (≈ 39 µg/mL)	12.6 µM (≈ 4.86 µg/mL)	487.1 ppm	811 µM (≈ 313 µg/mL)	407 µM (≈ 157 µg/mL)	4.70	3.74	407 µM (≈ 157 µg/mL)	404 µM (≈ 156 µg/mL)	811 µM (≈ 313 µg/mL)	5.23	4.75	101 µM (≈ 39 µg/mL)	–
CC(C)(C)C1=CC(=O)C=C(N[C@@H](Cc2ccccc2)C(=O)O)C1=O	1910 µM (≈ 626 µg/mL)	1910 µM (≈ 626 µg/mL)	1910 µM (≈ 626 µg/mL)	119 µM (≈ 39 µg/mL)	3.78	4.08	480 µM (≈ 157 µg/mL)	480 µM (≈ 157 µg/mL)	480 µM (≈ 157 µg/mL)	196.8 ppm	1910 µM (≈ 626 µg/mL)	1910 µM (≈ 626 µg/mL)	4.18	< 3.70	1910 µM (≈ 626 µg/mL)	957 µM (≈ 313 µg/mL)	1910 µM (≈ 626 µg/mL)	4.17	4.17	480 µM (≈ 157 µg/mL)	–
CC1=CCC[C@H]2[C@](C)(CC3=CC(=O)C=C(N[C@@H](Cc4c[nH]c5ccccc45)C(=O)O)C3=O)[C@@H](C)CC[C@]12C	37.9 µM (≈ 19.5 µg/mL)	37.9 µM (≈ 19.5 µg/mL)	19.1 µM (≈ 9.81 µg/mL)	< 2.39 µM	4.40	4.79	19.1 µM (≈ 9.81 µg/mL)	19.1 µM (≈ 9.81 µg/mL)	305 µM (≈ 157 µg/mL)	–	37.9 µM (≈ 19.5 µg/mL)	37.9 µM (≈ 19.5 µg/mL)	4.79	3.80	37.9 µM (≈ 19.5 µg/mL)	1220 µM (≈ 626 µg/mL)	305 µM (≈ 157 µg/mL)	4.64	4.83	19.1 µM (≈ 9.81 µg/mL)	–
CC(C)(C)C1=CC(=O)C=C(N[C@@H](Cc2c[nH]c3ccccc23)C(=O)O)C1=O	1710 µM (≈ 626 µg/mL)	1710 µM (≈ 626 µg/mL)	1710 µM (≈ 626 µg/mL)	213 µM (≈ 78.1 µg/mL)	3.70	4.60	1710 µM (≈ 626 µg/mL)	855 µM (≈ 313 µg/mL)	213 µM (≈ 78.1 µg/mL)	–	1710 µM (≈ 626 µg/mL)	1710 µM (≈ 626 µg/mL)	3.97	< 3.70	1710 µM (≈ 626 µg/mL)	1410 µM (≈ 516 µg/mL)	1710 µM (≈ 626 µg/mL)	3.92	4.46	1710 µM (≈ 626 µg/mL)	–
NYSTATIN	–	–	–	–	–	–	–	–	–	–	–	–	–	–	–	–	–	–	–	–	MIC [4]: 1350 µM; MIC [9]: 2700 µM; MIC [16]: 1350 µM
